# How the values were obtained:
# AoiQ-FDH [1] = test: flavin reductase activity, NADH consumption; assay type: biochemical, Aspergillus oryzae; conditions: no flavin reductase added; copurified FAD
# Outline: (§1)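 Enzyme is the FDH domain of AoiQ, expressed as a standalone protein apart from its methyltransferase domain. Flavin reductase activity was followed by consumption of NADH or NADPH, with no exogenous flavin reductase added. Steady-state KM, kcat and kcat/KM were reported for each nicotinamide cofactor.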
# AoiQ-FDH [2] = test: flavin reductase activity, NADPH consumption; assay type: biochemical, Aspergillus oryzae; conditions: no flavin reductase added; copurified FAD
# Outline: as §1
compound,measurement,setting,value
NC(=O)C1=CN([C@@H]2O[C@H](COP(=O)(O)OP(=O)(O)OC[C@H]3O[C@@H](n4cnc5c(N)ncnc54)[C@H](O)[C@@H]3O)[C@@H](O)[C@H]2O)C=CC1 [NADH],Km,AoiQ-FDH [1],43.5 ± 3.6 µM
NC(=O)C1=CN([C@@H]2O[C@H](COP(=O)(O)OP(=O)(O)OC[C@H]3O[C@@H](n4cnc5c(N)ncnc54)[C@H](OP(=O)(O)O)[C@@H]3O)[C@@H](O)[C@H]2O)C=CC1 [NADPH],Km,AoiQ-FDH [2],30.5 ± 6 µM

# From publication PMC8434754 (Journal of the American Chemical Society, 2021)
